From ChEMBL document CHEMBL1649083, “Discovery of novel inhibitors of the NorA multidrug transporter of Staphylococcus aureus” (2011)
≈ marks a conversion by molar mass, not a printed value.

Assays:
[1] = target: T1, Quinolone resistance protein NorA (Staphylococcus aureus) (UniProt P0A0J7); assay: Inhibition of NorA in Staphylococcus aureus 1199 assessed as reduction in ciprofloxacin MIC by microdilution technique
T1 sequence (whole entry): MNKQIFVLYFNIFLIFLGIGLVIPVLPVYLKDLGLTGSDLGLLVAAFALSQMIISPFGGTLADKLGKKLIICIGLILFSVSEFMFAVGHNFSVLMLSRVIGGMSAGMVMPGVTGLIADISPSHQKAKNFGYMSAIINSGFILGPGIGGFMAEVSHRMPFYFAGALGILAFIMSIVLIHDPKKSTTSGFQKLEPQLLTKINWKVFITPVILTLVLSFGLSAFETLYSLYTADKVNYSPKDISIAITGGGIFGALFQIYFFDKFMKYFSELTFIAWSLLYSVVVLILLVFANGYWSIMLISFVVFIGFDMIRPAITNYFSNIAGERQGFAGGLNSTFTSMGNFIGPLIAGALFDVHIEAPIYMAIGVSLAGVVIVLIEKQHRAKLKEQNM
In short: (§1)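 Checkerboard combination: fresh scalar dilutions of test compound crossed with ciprofloxacin dilutions. Ciprofloxacin MIC determined by broth microdilution per CLSI guidelines, in duplicate. The result is the fold reduction in ciprofloxacin MIC relative to ciprofloxacin alone, read at the stated test-compound concentration. Reserpine served as reference inhibitor.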

[2] = target: T1, Quinolone resistance protein NorA (Staphylococcus aureus); assay: Inhibition of NorA in Staphylococcus aureus 1199B assessed as reduction in ethidium bromide efflux at 50 uM by fluorimetry after 5 mins
In short: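 S. aureus SA-1199B (NorA overexpressing via promoter up-mutation; GrlA A116E), EtBr-loaded cells. EtBr loss measured fluorometrically over a 5 min time course, in duplicate, as mean total efflux. Percent reduction calculated versus efflux without compound. Test compound at 50 μM; increasing concentrations were also run for dose-response profiles.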

Staphylococcus aureus [3] = assay: Antibacterial activity against Staphylococcus aureus K2378 overexpressing NorA by microdilution technique; format: functional
In short: (§2)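 Intrinsic MIC of each test compound, run alone, by broth microdilution per CLSI guidelines, in duplicate.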

Staphylococcus aureus [4] = assay: Antibacterial activity against NorA deficient Staphylococcus aureus K1902 by microdilution technique; format: functional; in short: as §2
Staphylococcus aureus [5] = assay: Potentiation of ciprofloxacin MIC against NorA deficient Staphylococcus aureus K1902 by microdilution technique; format: functional
In short: (§3)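 MICs run in duplicate by broth microdilution following CLSI guidelines. Ciprofloxacin MICs were also determined with scalar dilutions of freshly prepared test compound solutions in checkerboard combination format. Strain panel: SA-K1902 (norA-), SA-K2378 (norA++), SA-1199 (norA wild-type), SA-1199B (norA++, GrlA A116E) and ATCC 25923 wild-type control.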

Staphylococcus aureus [6] = assay: Antibacterial activity against Staphylococcus aureus 1199 expressing wild type NorA by microdilution technique
Staphylococcus aureus [7] = assay: Potentiation of ciprofloxacin MIC against wild type Staphylococcus aureus ATCC 25923 by microdilution technique; format: functional; in short: as §3
[8] = target: T1, Quinolone resistance protein NorA (Staphylococcus aureus); assay: Inhibition of NorA in Staphylococcus aureus 1199B expressing GrlA A116E mutant assessed as reduction in ciprofloxacin MIC at 12.5 ug/ml by microdilution technique; in short: as §1
Staphylococcus aureus [9] = assay: Antibacterial activity against Staphylococcus aureus 1199B by microdilution technique; format: functional; in short: as §3
[10] = target: T1, Quinolone resistance protein NorA (Staphylococcus aureus); assay: Inhibition of NorA in Staphylococcus aureus K2378 assessed as reduction in ciprofloxacin MIC at 3.13 ug/ml by microdilution technique
In short: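 CLSI broth microdilution checkerboard combining ciprofloxacin with scalar dilutions of freshly prepared test compound, in duplicate, against S. aureus SA-K2378 (NorA-overexpressing; SA-K1902 norA-negative as paired strain). Value is the ciprofloxacin MIC reduction with test compound present at the stated fixed concentration.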

Staphylococcus aureus [11] = assay: Antibacterial activity against wild type Staphylococcus aureus ATCC 25923 by microdilution technique; format: functional; in short: as §2
Staphylococcus aureus [12] = assay: Antibacterial activity against Staphylococcus aureus 1199B overexpressing wild type NorA and GrlA A116E mutant by microdilution technique; format: functional; in short: as §2
[13] = target: T1, Quinolone resistance protein NorA (Staphylococcus aureus); assay: Inhibition of NorA in Staphylococcus aureus K2378 assessed as reduction in ciprofloxacin MIC at 12.5 ug/ml by microdilution technique; in short: as §1
[14] = target: T1, Quinolone resistance protein NorA (Staphylococcus aureus); assay: Inhibition of NorA in Staphylococcus aureus 1199B expressing GrlA A116E mutant assessed as reduction in ciprofloxacin MIC at 25 ug/ml by microdilution technique
In short: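 Ciprofloxacin MICs were measured in duplicate by broth microdilution following CLSI guidelines, alone and in checkerboard combination with scalar dilutions of freshly prepared test compound. Potentiation was scored as the reduction in ciprofloxacin MIC. Strains: SA-1199B (NorA overexpressed via promoter up-mutation, plus GrlA A116E) and ATCC 25923 (wild-type control).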

Row | Structure (SMILES) | inhibition [2] [%] | also measured
1 | Cn1cccc1-c1nc2cc(NC(=O)c3ccccc3)ccc2[nH]1 | 94.3 | fold change (FC) [1]: 4
2 | COc1ccc(OC[C@H]2CN(C)CC[C@@H]2c2ccccc2)cc1 | 47 | –
3 | COc1ccc(/C=C/C(=O)NCCc2c[nH]c3ccccc23)cc1OC | 84 | –
4 | CCCCOc1ccc([C@H]2C(C#N)=C(N)Oc3cc(N(CC)CC)ccc32)cc1 | 20.5 | –
5 | CN(C)CCCN1c2ccccc2Sc2ccc(Cl)cc21 | 76 | –
6 | O=C1NC(=O)/C(=C/c2ccc(-c3cc(C(=O)O)ccc3Cl)o2)S1 | 15.5 | –
7 | CCCOc1ccc(-c2cc(=O)c3ccccc3n2C)cc1 | 3.9 | –
8 | CCOC(=O)c1cn(C2CC2)c2c(C)c(N3CCC4=C(C3)/C(=N/OC)C(C)CS4)c(N)cc2c1=O (stereo unspecified) | 21.4 | –
9 | CC[C@H](C)N1C(=O)S/C(=C/c2ccc(-c3cc(C(=O)O)ccc3Cl)o2)C1=O | 81 | MIC (Staphylococcus aureus [3]): 50 µg/mL (≈ 123 µM); MIC (Staphylococcus aureus [4]): 50 µg/mL (≈ 123 µM); fold change (FC) (Staphylococcus aureus [5]): 2; MIC (Staphylococcus aureus [6]): 25 µg/mL (≈ 61.6 µM); fold change (FC) (Staphylococcus aureus [7]): 2; fold change (FC) [8]: 8; MIC (Staphylococcus aureus [9]): 123 µM (≈ 49.9 µg/mL); fold change (FC) [10]: 32; MIC (Staphylococcus aureus [11]): 50 µg/mL (≈ 123 µM); MIC (Staphylococcus aureus [12]): 50 µg/mL (≈ 123 µM); fold change (FC) [1]: 2; fold change (FC) [13]: 32
10 | CCOC(=O)CCSc1nc2c(c(C(F)(F)F)c1C#N)CC(C(C)(C)C)CC2 (stereo unspecified) | 25.2 | –
11 | CCOC(=O)c1cn(C2CC2)c2cc(N3CCC4=C(C3)/C(=N/O)C(C)CS4)c(N)cc2c1=O (stereo unspecified) | 91.2 | –
12 | C[C@@H](NCc1cccc(OCc2ccccc2)c1)[C@@H](O)c1ccccc1 | 86.6 | MIC (Staphylococcus aureus [3]): 50 µg/mL (≈ 144 µM); MIC (Staphylococcus aureus [4]): 100 µg/mL (≈ 288 µM); fold change (FC) (Staphylococcus aureus [5]): 2; MIC (Staphylococcus aureus [6]): 100 µg/mL (≈ 288 µM); fold change (FC) (Staphylococcus aureus [7]): 2; fold change (FC) [8]: 4; MIC (Staphylococcus aureus [9]): > 288 µM; fold change (FC) [10]: 4; MIC (Staphylococcus aureus [11]): 100 µg/mL (≈ 288 µM); MIC (Staphylococcus aureus [12]): > 100 µg/mL; fold change (FC) [1]: 2; fold change (FC) [13]: 16; fold change (FC) [14]: 16
13 | CC(C)Oc1ccc(-c2cc(=O)c3ccccc3n2C)cc1 | 10.3 | –
14 | CCOC(=O)c1cn(C2CC2)c2cc(N3CCC4=C(C3)/C(=N/OC)CCS4)c(N)cc2c1=O | 74.5 | –
15 | COc1ccccc1C1=Nc2ccccc2SC1 | 0 | –
16 | CCOC(=O)c1cn(C2CC2)c2cc(N3CCNCC3)c(F)cc2c1=O | 20.8 | –
17 | CCCOc1ccc(-c2cc(=O)c3cc(OC)c(O)cc3n2C)cc1 | 9.1 | –
18 | Cn1c(-c2ccccc2)cc(=O)c2cc(O)c(O)cc21 | 0 | –
19 | c1ccc(CCN(Cc2ccccc2)Cc2cccc(OCc3ccccc3)c2)cc1 | 0 | –

Second part, led by results:

Row | inhibition [2] [%] | Structure (SMILES) | also measured
20 | 88.4 | OC(CNCc1cccc(OCc2ccccc2)c1)c1ccccc1 (stereo unspecified) | fold change (FC) [1]: 4
21 | 73 | Fc1ccc([C@@H]2CCNC[C@H]2COc2ccc3c(c2)OCO3)cc1 | –
22 | 0 | Cn1c(-c2ccc(O)cc2)cc(=O)c2ccccc21 | –
23 | 1.3 | Cc1ccc(-n2c(SCc3ccc(C(=O)O)cc3)nnc2-c2ccc(Cl)cc2)cc1 | –
24 | 0 | CCCOc1ccc(-c2cc(O)c3ccccc3n2)cc1 | –
25 | 90 | CCOC(=O)c1cn(C2CC2)c2c(C)c(N3CCC4=C(C3)/C(=N/O)C(C)CS4)c(N)cc2c1=O (stereo unspecified) | –
26 | 0 | c1ccc(C2=Nc3ccccc3SC2)cc1 | –
27 | 0 | CCC(C)N1C(=O)S/C(=C/c2ccc(C(=O)O)cc2)C1=O (stereo unspecified) | –
28 | 35.1 | Cc1ccc(N2CCN(C3=Nc4cc(Cl)ccc4Oc4ccccc43)CC2)cc1 | –
29 | 41.8 | N#Cc1c(C(F)(F)F)cc(Cc2ccccc2)nc1SCc1ccc(C(=O)O)cc1 | –
